According to ChEMBL document CHEMBL2203129, “Structure-activity relationship studies of naphthol AS-E and its derivatives as anticancer agents by inhibiting CREB-mediated gene transcription” (Bioorg Med Chem, 2012):
Each block holds one compound with its values, some of them ahead of it. Calls of active or inactive are those of the source. The rule behind the calls is not given here.

Experiments:
[1] = tested on: MDA-MB-468; assay: Growth inhibition of human MDA-MB-468 cells after 72 hrs by MTT assay; type: functional; details: MDA-MB-468, 72 h
[2] = tested on: MDA-MB-231; assay: Growth inhibition of human MDA-MB-231 cells after 72 hrs by MTT assay; type: functional; details: MDA-MB-231, 72 h
[3] = tested on: MCF7; assay: Growth inhibition of human MCF7 cells after 72 hrs by MTT assay; type: functional; details: MCF7, 72 h
[4] = tested on: A549; assay: Growth inhibition of human A549 cells after 72 hrs by MTT assay; type: functional; details: A549, 72 h
[5] = Inhibition of CREB-mediated gene transcription in human HEK293T cells by renilla luciferase reporter assay; type: cell-based; details: HEK-293T
Outline: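 HEK 293T cells transfected with pCRE-RLuc, replated after 3 h and attached overnight; compound added, then forskolin (final 10 µM) 30 min later; 5 h at 37 °C.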

[6] = Inhibition of KIX domain of CBP interaction with KID domain of CREB after 20-24 hrs by Renilla luciferase complementation assay
Outline: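 RLucC-KIX (20 ng) and KID-RLucN lysate (1.0 µg) per reaction in Renilla lysis buffer with compound, incubated at 4 °C for 20–24 h; residual luminescence read with benzyl-coelenterazine in PBS pH 7.4.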

[7] = tested on: MCF7; assay: Cytotoxicity against human MCF7 cells expressing wild type CREB assessed as reduction in cell proliferation at 10 to 50 uM after 48 hrs by MTT assay; type: functional, cell-based
Outline: (§1)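 MCF-7 cells stably transfected with Flag-tagged VP16-CREB (G418 2 mg/mL selection; expression checked by anti-FLAG blot) alongside parental MCF-7. Compound at indicated concentrations in triplicate for 48 h; live cells quantified with MTT reagent; Student's t-test.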

[8] = tested on: MCF7; assay: Cytotoxicity against human MCF7 cells expressing VP16-CREB mutant assessed as reduction in cell proliferation at 10 to 50 uM after 48 hrs by MTT assay; type: functional, cell-based; outline: as §1
[9] = tested on: A549; assay: Inhibition of CREB in human A549 cells assessed as reduction in VEGF level at 2.5 to 10 uM after 24 hrs by ELISA; type: cell-based
Outline: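 A549 cells treated in duplicate for 24 h; VEGF in culture medium measured by ELISA and normalized to medium protein concentration; one-way ANOVA.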

[10] = tested on: A549; assay: Inhibition of CREB in human A549 cells assessed as reduction in Bcl-2 protein expression at 5 to 10 uM after 48 hrs by Western blot analysis; type: cell-based
Outline: (§2)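 Exponentially growing A549 cells treated 48 h; washed in cold PBS, lysed in NP-40 buffer (50 mM Tris pH 8.0, 5 mM EDTA, 150 mM NaCl, 1 mM DTT, 0.5% NP-40) with 8 M urea. Equal protein on 10% SDS-PAGE, PVDF transfer, antibody detection; GAPDH loading control.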

[11] = tested on: HFF; assay: Cytotoxicity against human HFF cells assessed as effect on cell viability at 5 to 10 uM after 48 hrs by trypan blue exclusion assay; type: cell-based
Outline: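 HFF cells (maintained in DMEM, 10% FBS, 37 °C, 5% CO2) exposed to increasing compound concentrations in triplicate for 48 h; live cells counted by trypan blue exclusion.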

[12] = tested on: HMEC; assay: Cytotoxicity against HMEC assessed as effect on cell viability at less than or equal to 10 uM after 48 hrs by trypan blue exclusion assay; type: cell-based; details: human
Outline: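 HMEC grown in MEGM complete medium, switched to DMEM with 10% FBS and penicillin/streptomycin on the day of treatment; compound added at various concentrations, triplicate, 48 h at 37 °C, 5% CO2. Live cells counted by trypan blue exclusion; one-way ANOVA.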

[13] = tested on: MCF7; assay: Cytotoxicity against human MCF7 cells expressing wild type CREB assessed as reduction in cell proliferation at 0.5 to 10 uM after 48 hrs by MTT assay; type: functional, cell-based; outline: as §1
[14] = tested on: MCF7; assay: Cytotoxicity against human MCF7 cells expressing VP16-CREB mutant assessed as effect on cell proliferation at 0.5 to 10 uM after 48 hrs by MTT assay; type: functional, cell-based; outline: as §1
[15] = tested on: A549; assay: Induction of apoptosis in human A549 cells assessed as necrotic cells at 10 uM after 48 hrs by Annexin V-FITC/PI staining based flow cytometry (reference value: 1.5%); type: functional
[16] = tested on: A549; assay: Induction of apoptosis in human A549 cells assessed as late apoptotic cells at 10 uM after 48 hrs by Annexin V-FITC/PI staining based flow cytometry (reference value: 2.98%); type: functional
[17] = tested on: A549; assay: Induction of apoptosis in human A549 cells assessed as early apoptotic cells at 10 uM after 48 hrs by Annexin V-FITC/PI staining based flow cytometry (reference value: […]); type: functional
[18] = tested on: A549; assay: Induction of apoptosis in human A549 cells assessed as viable cells at 10 uM after 48 hrs by Annexin V-FITC/PI staining based flow cytometry (reference value: 91.6%); type: functional; details: A549, 48 h, read-out: Activity
[19] = tested on: A549; assay: Induction of apoptosis in human A549 cells assessed as necrotic cells at 7.5 uM after 48 hrs by Annexin V-FITC/PI staining based flow cytometry (reference value: 1.5%); type: functional
[20] = tested on: A549; assay: Induction of apoptosis in human A549 cells assessed as late apoptotic cells at 7.5 uM after 48 hrs by Annexin V-FITC/PI staining based flow cytometry (reference value: 2.98%); type: functional
[21] = tested on: A549; assay: Induction of apoptosis in human A549 cells assessed as early apoptotic cells at 7.5 uM after 48 hrs by Annexin V-FITC/PI staining based flow cytometry (reference value: […]); type: functional
[22] = tested on: A549; assay: Induction of apoptosis in human A549 cells assessed as viable cells at 7.5 uM after 48 hrs by Annexin V-FITC/PI staining based flow cytometry (reference value: 91.6%); type: functional; details: A549, 48 h, read-out: Activity
[23] = tested on: A549; assay: Induction of apoptosis in human A549 cells assessed as necrotic cells at 5 uM after 48 hrs by Annexin V-FITC/PI staining based flow cytometry (reference value: 1.5%); type: functional
[24] = tested on: A549; assay: Induction of apoptosis in human A549 cells assessed as late apoptotic cells at 5 uM after 48 hrs by Annexin V-FITC/PI staining based flow cytometry (reference value: 2.98%); type: functional
[25] = tested on: A549; assay: Induction of apoptosis in human A549 cells assessed as early apoptotic cells at 5 uM after 48 hrs by Annexin V-FITC/PI staining based flow cytometry (reference value: […]); type: functional
[26] = tested on: A549; assay: Induction of apoptosis in human A549 cells assessed as viable cells at 5 uM after 48 hrs by Annexin V-FITC/PI staining based flow cytometry (reference value: 91.6%); type: functional; details: A549, 48 h, read-out: Activity
[27] = tested on: A549; assay: Induction of apoptosis in human A549 cells assessed as PARP cleavage at 5 to 10 uM after 48 hrs by Western blot analysis; type: functional, cell-based; outline: as §2
[28] = molecular target: Cellular tumor antigen p53 (Homo sapiens) (UniProt P04637); assay: Inhibition of p53 in human A549 cells assessed as effect on p21 gene expression at 1 to 10 uM after 4 hrs by quantitative RT-PCR analysis; type: cell-based
Outline: (§3)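 A549 cells treated in duplicate for 4 h; total RNA DNase-treated (37 °C, 30 min), reverse-transcribed with random hexamers; qPCR with SYBR Green normalized to HPRT; one-way ANOVA.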

[29] = tested on: A549; assay: Inhibition of CREB in human A549 cells assessed as reduction in VEGF gene expression at 10 uM after 4 hrs by quantitative RT-PCR analysis; type: cell-based
[30] = tested on: A549; assay: Inhibition of CREB in human A549 cells assessed as reduction in Bcl-2 gene expression at 1 to 10 uM after 4 hrs by quantitative RT-PCR analysis; type: cell-based; outline: as §3
[31] = molecular target: Cellular tumor antigen p53 (Homo sapiens) (UniProt P04637); assay: Inhibition of p53 transfected in HEK293T cells assessed as gene transcription after 5 hrs by Renilla luciferase reporter assay; type: cell-based; details: HEK-293T
[32] = molecular target: Cellular tumor antigen p53 (Homo sapiens) (UniProt P04637); assay: Inhibition of p53 in human A549 cells assessed as effect on p21 protein expression at 5 to 10 uM after 48 hrs by Western blot analysis; type: cell-based; outline: as §2

Sequence of Cellular tumor antigen p53 (Homo sapiens) (P04637 whole entry, looked up): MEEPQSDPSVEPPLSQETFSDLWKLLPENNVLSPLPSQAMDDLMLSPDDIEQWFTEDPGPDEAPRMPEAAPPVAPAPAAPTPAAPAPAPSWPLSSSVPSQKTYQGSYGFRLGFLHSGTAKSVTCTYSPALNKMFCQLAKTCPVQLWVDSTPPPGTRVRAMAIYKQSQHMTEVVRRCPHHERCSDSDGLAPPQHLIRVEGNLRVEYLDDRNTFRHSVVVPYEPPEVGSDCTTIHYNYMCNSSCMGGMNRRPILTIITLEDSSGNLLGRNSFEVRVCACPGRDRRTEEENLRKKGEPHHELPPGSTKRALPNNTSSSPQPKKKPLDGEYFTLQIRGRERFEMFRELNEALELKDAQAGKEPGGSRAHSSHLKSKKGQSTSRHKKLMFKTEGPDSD

SMILES: O=C(Nc1ccncc1)c1cc2ccccc2cc1O
- GI50 [1]: 63.4 µM
- GI50 [2]: 35.5 µM
- GI50 [3]: 15.8 µM
- GI50 [4]: 25 µM
- IC50 [5]: 20.7 µM
- IC50 [6]: 16.3 µM

SMILES: CN(C(=O)c1cc2ccccc2cc1O)c1ccc(Cl)cc1
- Activity [7]: Active
- Activity [8]: Active

SMILES: Nc1ccc(NC(=O)c2cc3ccccc3cc2O)cc1
- GI50 [1]: 57.1 µM
- GI50 [2]: > 100 µM
- GI50 [3]: 28 µM
- GI50 [4]: 51.6 µM
- IC50 [5]: > 50 µM
- IC50 [6]: 25.4 µM

SMILES: COc1ccc(NC(=O)c2cc3ccccc3cc2O)cc1
- GI50 [1]: 79.3 µM
- GI50 [2]: 75.5 µM
- GI50 [3]: 6.55 µM
- GI50 [4]: 85.7 µM
- IC50 [5]: > 50 µM
- IC50 [6]: > 50 µM

SMILES: O=C(Nc1ccccc1Cl)c1cc2ccccc2cc1O
- GI50 [1]: 6.65 µM
- GI50 [2]: 17.2 µM
- GI50 [3]: 2.27 µM
- GI50 [4]: 4.83 µM
- IC50 [5]: 5.72 µM
- IC50 [6]: 5.43 µM

SMILES: O=C(Nc1cnccn1)c1cc2ccccc2cc1O
- GI50 [1]: 37.6 µM
- GI50 [2]: > 100 µM
- GI50 [3]: 17.9 µM
- GI50 [4]: 33.2 µM
- IC50 [5]: > 50 µM
- IC50 [6]: 20.3 µM

SMILES: O=C(Nc1ccc(C(F)(F)F)cc1)c1cc2ccccc2cc1O
- GI50 [1]: 63.3 µM
- GI50 [2]: 64.2 µM
- GI50 [3]: 3.62 µM
- GI50 [4]: 4.15 µM
- IC50 [5]: 6.75 µM
- IC50 [6]: > 50 µM

SMILES: O=C(Nc1ccc(O)cc1)c1cc2ccccc2cc1O
- GI50 [1]: 65.3 µM
- GI50 [2]: > 100 µM
- GI50 [3]: 9.52 µM
- GI50 [4]: 28.1 µM
- IC50 [5]: 40.5 µM
- IC50 [6]: 28.2 µM

The next lines start with results.

- GI50 [1]: 2.94 µM
- GI50 [2]: 7.87 µM
- GI50 [3]: 9.76 µM
- GI50 [4]: 5.51 µM
- IC50 [5]: 4.98 µM
- IC50 [6]: 34.5 µM
SMILES: O=C(Nc1ccc(I)cc1)c1cc2ccccc2cc1O

- GI50 [1]: 6.61 µM
- GI50 [2]: 9.93 µM
- GI50 [3]: 1.83 µM
- GI50 [4]: 3.98 µM
- IC50 [5]: 3.45 µM
- IC50 [6]: 9.59 µM
SMILES: O=C(Nc1ccc(Br)cc1)c1cc2ccccc2cc1O

- GI50 [1]: 0.85 µM
- GI50 [2]: 2.2 µM
- GI50 [3]: 6.86 µM
- GI50 [4]: 3.65 µM
- IC50 [5]: 2.29 µM
- IC50 [6]: 5.13 µM
SMILES: O=C(Nc1ccc(F)c(Cl)c1)c1cc2ccccc2cc1O

- GI50 [1]: 5.69 µM
- GI50 [2]: 44.2 µM
- GI50 [3]: 6.25 µM
- GI50 [4]: 75.8 µM
- IC50 [5]: > 50 µM
- IC50 [6]: 1.69 µM
SMILES: O=C(Nc1ccccn1)c1cc2ccccc2cc1O

- GI50 [1]: 2.78 µM
- GI50 [2]: 11.4 µM
- GI50 [3]: 4.16 µM
- GI50 [4]: 6.78 µM
- IC50 [5]: 4.86 µM
- IC50 [6]: 1.73 µM
SMILES: O=C(Nc1ccc(F)cc1)c1cc2ccccc2cc1O

- GI50 [1]: 2.58 µM
- GI50 [2]: 4.91 µM
- GI50 [3]: 2.43 µM
- GI50 [4]: 3.68 µM
- IC50 [5]: 2.7 µM
- IC50 [6]: > 50 µM
SMILES: O=C(Nc1cccc(Cl)c1)c1cc2ccccc2cc1O

- GI50 [1]: 1.46 µM
- GI50 [2]: 2.35 µM
- GI50 [3]: 2.81 µM
- GI50 [4]: 2.9 µM
- IC50 [5]: 2.29 µM
- IC50 [6]: 2.9 µM
- inhibition [28]: inactive
- inhibition [31]: inactive
- inhibition [32]: inactive
SMILES: O=C(Nc1ccc(Cl)cc1)c1cc2ccccc2cc1O
- inhibition [9]: Active
- inhibition [10]: Active
- Activity [11]: Non-toxic
- Activity [12]: Non-toxic
- Activity [13]: Active
- Activity [14]: inactive
- Activity [15]: 0.58%
- Activity [16]: 4.2%
- Activity [17]: 19.4%
- viability at 10 µM [18]: 75.9%
- Activity [19]: 1.42%
- Activity [20]: 2.9%
- Activity [21]: 10.1%
- viability at 7.5 µM [22]: 85.6%
- Activity [23]: 1.36%
- Activity [24]: 3.06%
- Activity [25]: 6.5%
- viability at 5 µM [26]: 89.1%
- Activity [27]: Active
- inhibition [29]: Active
- inhibition [30]: Active

- GI50 [1]: 4.19 µM
- GI50 [2]: 11.6 µM
- GI50 [3]: 2.09 µM
- GI50 [4]: 3.57 µM
- IC50 [5]: 3.73 µM
- IC50 [6]: 2.39 µM
SMILES: O=C(Nc1ccc(F)c(F)c1)c1cc2ccccc2cc1O
